A selection: hits, their analogues and other compounds. The true share with any hit is near 3.2%.
DENV2 CPE = inhibitors of DENV2 cytopathic effect, primary screen, cell-based, plate reader, single concentration. DENV2-infected cells, cytopathic effect rescue. CPE inhibition, % at 9.99 µM. hit rate 1.7% among 350,000; in the data active means CPE inhibition above about 20%, passing the limit was not always enough; inconclusive means no clear call, values can overlap the other calls; tested in BHK-21 cells
S100A4 inh HTS = inhibitors of S100A4-myosin IIA peptide binding, primary screen, biochemical, fluorescence polarization, TAMRA-MyoIIA peptide. inhibition, % at 10.7 µM. AID 652163, 2013. hit rate 0.14% among 360,000. Protein S100-A4 (Homo sapiens), P26447;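 active means mean inhibition of at least 70% across replicates, with every replicate also reaching that level; inconclusive means mean inhibition reaches 70% but some replicates fall short; inactive means mean inhibition below 70%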
Target sequence (P26447 whole entry, looked up): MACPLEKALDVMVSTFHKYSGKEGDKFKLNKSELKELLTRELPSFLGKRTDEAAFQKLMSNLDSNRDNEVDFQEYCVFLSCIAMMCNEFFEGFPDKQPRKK
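Test system – S100A4 monomer (human) · Compound – single-point compound testing · Schedule – 5 min incubation before reading · Probe or stimulus – TAMRA-labelled myosin IIA heavy-chain peptide probe, 5 nM · Benchmarks – neutral control DMSO, positive control TFP · Medium – Calcium-containing HEPES buffer, pH 7.2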
MLL AF4-AF9 inh = inhibitors of AF4 peptide binding to AF9, primary screen, biochemical, AlphaScreen, biotin-AF4 peptide, FLAG-AF9, single point; Protein AF-9 (Homo sapiens), P42568; inhibition, % at 10 µM; hit rate 0.47% among 350,000;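 active means every replicate reaching a set inhibition limit, whatever the replicate mean, cut at about 25% in these data; inconclusive means mean inhibition reaches that limit but some replicates miss it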
Target sequence (P42568 whole entry, looked up): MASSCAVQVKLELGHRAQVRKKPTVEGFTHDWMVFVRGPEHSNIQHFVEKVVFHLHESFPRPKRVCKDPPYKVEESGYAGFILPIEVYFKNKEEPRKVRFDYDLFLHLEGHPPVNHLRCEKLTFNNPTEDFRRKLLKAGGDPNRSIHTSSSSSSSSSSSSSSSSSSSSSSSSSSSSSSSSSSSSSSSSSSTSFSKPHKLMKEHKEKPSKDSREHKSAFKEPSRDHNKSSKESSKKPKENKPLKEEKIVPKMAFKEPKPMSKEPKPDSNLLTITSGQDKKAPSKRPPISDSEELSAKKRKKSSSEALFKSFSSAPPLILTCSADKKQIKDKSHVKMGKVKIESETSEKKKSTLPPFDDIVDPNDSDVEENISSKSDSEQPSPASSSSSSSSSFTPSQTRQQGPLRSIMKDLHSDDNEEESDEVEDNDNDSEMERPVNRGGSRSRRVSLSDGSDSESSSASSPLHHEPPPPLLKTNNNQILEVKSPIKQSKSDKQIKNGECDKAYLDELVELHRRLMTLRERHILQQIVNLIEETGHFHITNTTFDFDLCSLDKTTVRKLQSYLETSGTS
rRNA inh HTS = reduced GFP signal of wild-type E. coli, primary screen, bacterial rRNA inhibitor project, GFP/RFP fluorescence, OD600, single point. E. coli WT GFP vs humanized-ribosome RFP mutants, 24 h; hits give low values; DMSO median 0, no signal -100. GFP signal change (wild-type ribosome), % (test concentration not listed). hit rate 1.6% among 350,000. AID 720706, 2013;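 active means significant combined selectivity score with lowered wild-type GFP, culture density cut under 30%, mutant RFP and density less affected; inactive means any of these conditions unmet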
PfHsp90 yeast 2 = growth inhibition of PfHsp90-expressing yeast, primary screen, antimalarial PfHsp90 inhibitor project, S. cerevisiae, BacTiter-Glo luminescence, single point, set 2 | hit rate 0.32% among 310,000 | BacTiter-Glo ATP, 48 h; yeast lacking PDR1 and PDR3 efflux regulators | AID 504621, 2011 | inhibition, % at 9.4 µM;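 active means every replicate shows inhibition above about 80%, whatever the replicate mean, limit read from the data; inconclusive means mean inhibition reaches the set limit but some replicate falls short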
Cneo AK release = Cryptococcus neoformans cell lysis inducers, primary screen, AK release luminescence, single concentration; C. neoformans lysis, adenylate kinase release luminescence, 4 h; normalised: neutral wells 0, clomiphene wells 100; lysis activity, % at 15 µM; hit rate 0.2% among 360,000;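 active means mean lysis activity across replicates of at least 80%, whatever share of replicates individually reach that level; inactive means mean lysis activity below 80%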
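Material – Cryptococcus neoformans yeast cells · Quantity – 5 × 10^6 yeast cells/mL · Buffer or medium – YPD medium · Compound – single dose · Timing – 4 h static compound exposure, 37 °C, read 1 h post-reagent · Signal – adenylate kinase release luminescence · Read-out basis – lysis from increased AK signal · Benchmarks – Clomiphene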
HepG2 tox = cytotoxicity in HepG2 cells, dose response, cytotoxicity control, cell-based, CellTiter-Glo luminescence, cherry-pick, set 4; shares compounds with rRNA inh HTS; HepG2 viability, ATP luminescence, 72 h; activity change, negative = cytotoxicity, unspecified at 26 µM; 30 tested, under 10 active; AID 743480, 2014;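 active means compounds whose fitted half-maximal signal-loss concentration is at most twice their highest valid dose; inconclusive means flat curve with 30 to 70% signal loss, or poor fit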
AID977621 = growth inhibition of wild-type GFP E. coli, dose response, H69 mutant RFP, cherry-pick; shares compounds with rRNA inh HTS; E. coli wild-type GFP strain growth, fluorescence, 24 h; activity change, negative = inhibition at 50 µM; 1,900 tested, under 10 active;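 active means Wild-type ribosome reporter drop at least double the humanized mutant ribosome reporter drop, growth loss under a set limit; inconclusive means no clear call, values can overlap the other calls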;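 further: wild-type GFP and H69 mutant RFP strains grown together 50/50 in each well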
AID977628 = E. coli growth inhibition, wild-type GFP versus h24 humanized RFP strain, dose response, h24 mutant RFP vs wild-type GFP, cherry-pick | activity change, negative = inhibition at 50 µM | E. coli WT GFP strain growth, fluorescence, 24 h | shares compounds with rRNA inh HTS | 1,900 tested, under 10 active;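 active means compound lowering the normal-ribosome reporter at least twice as much as the humanized-ribosome reporter, growth loss under a set limit; inconclusive means no clear call, values can overlap the other calls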;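 further: wild-type GFP and h24 humanized RFP strains co-cultured 1 to 1 per well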
Large screens that a line does not name were inactive (follow-up assays come after a bar, where shown).

O=C(C[C@@H]1C=C[C@H](NC(=O)Nc2ccc(C(F)(F)F)cc2)[C@@H](CO)O1)NCc1cc(F)cc(F)c1	none (no result: PfHsp90 yeast 2)
CN1c2ccc(C#Cc3cccnc3)cc2[C@@H]2[C@@H](CCN2C(=O)c2cccc(F)c2)[C@H]1CO	DENV2 CPE 59.0, rRNA inh HTS -38.5 (no result: S100A4 inh HTS, MLL AF4-AF9 inh, PfHsp90 yeast 2) | AID977621 inactive
Cc1cc(C)c(OCC(=O)OCC(=O)N2CCc3ccccc3C2)c(C)c1	rRNA inh HTS -15.8 | AID977628 inactive
COCC(=O)Nc1ccc2c(c1)[C@H]1C[C@@H](CC(=O)NCc3ccncc3)O[C@@H](CO)[C@H]1O2	none (no result: PfHsp90 yeast 2)
COc1ccc(CN2C[C@@H](O)COC[C@H]3O[C@@H](CC(=O)N(C)C)CC[C@@H]32)cc1	none (no result: PfHsp90 yeast 2)
Cc1c(C(=O)O)sc2nc(CSc3ncc(C(F)(F)F)cc3Cl)[nH]c(=O)c12	rRNA inh HTS -33.2 (no result: Cneo AK release) | HepG2 tox inactive
CC(=O)N(C)C[C@H]1Oc2cc(C#Cc3ccc(F)cc3)ccc2S(=O)(=O)N([C@@H](C)CO)C[C@@H]1C	none (no result: PfHsp90 yeast 2)
CN1CCSc2ccc(C(=O)Nc3cccc(F)c3)cc21	rRNA inh HTS -23.4 (no result: Cneo AK release) | AID977621 inactive | AID977628 inactive
CCN=C1NN=C(c2ccc(C)cc2)CS1	rRNA inh HTS -22.5 | AID977621 inactive | AID977628 inactive
Cc1ccc(O)c(C(=O)c2cc(C#N)c(=O)n(Cc3ccccc3)c2)c1	none (no result: Cneo AK release)
C[C@H](CO)N1C[C@H](C)[C@H](CN(C)S(=O)(=O)c2ccc(Cl)cc2)Oc2c(NC(=O)c3nc4ccccc4s3)cccc2C1=O	none (no result: PfHsp90 yeast 2)
CCOC(=O)c1cc2sc(C)cc2n1CCCN1C(=O)c2ccccc2C1=O	none (no result: DENV2 CPE, S100A4 inh HTS, MLL AF4-AF9 inh, rRNA inh HTS)
CN1c2ccc(Cl)cc2C(=O)NC1C1CC=CCC1 (stereo not drawn)	rRNA inh HTS -22.7 | AID977621 inactive
C[C@@H]1CN([C@@H](C)CO)C(=O)c2cc(NS(=O)(=O)c3ccc(Cl)cc3)ccc2O[C@@H](C)CCCCO[C@H]1CN(C)C(=O)Cc1ccccc1	none (no result: PfHsp90 yeast 2)
COc1ccccc1NC(=O)N(C)C[C@@H]1OCc2ccccc2-c2ccccc2C(=O)N([C@@H](C)CO)C[C@H]1C	none (no result: DENV2 CPE, S100A4 inh HTS, MLL AF4-AF9 inh, PfHsp90 yeast 2, Cneo AK release)
COc1cc2ccccc2cc1C(=O)NCC(c1cccs1)N(C)C (stereo not drawn)	rRNA inh HTS -24.0 (no result: Cneo AK release) | AID977621 inconclusive | AID977628 inactive
Nc1[nH]c(C(=O)c2ccccc2)c(-c2ccc(Br)cc2)c1C(=O)c1cccs1	rRNA inh HTS -33.6 (no result: PfHsp90 yeast 2, Cneo AK release) | AID977621 inconclusive
C[C@H](CO)N1C[C@H](C)[C@H](CN(C)S(C)(=O)=O)OCCCC[C@H](C)Oc2ccc(NC(=O)CCC(F)(F)F)cc2C1=O	none (no result: PfHsp90 yeast 2)
CC(=O)N1[C@@H]2c3ccc(-c4ccccc4)c(=O)n3C[C@@H]2[C@@H](CO)[C@@H]1C(=O)N1CCCCC1	none (no result: PfHsp90 yeast 2)
CCOc1cccc(/C=C/c2ccc3cccc(O)c3n2)c1O	none
Cc1cccc(NC(=O)CN(C)S(=O)(=O)c2cccs2)c1	rRNA inh HTS -27.0 | AID977621 inactive | AID977628 inconclusive
CCN(c1ccccc1)S(=O)(=O)c1cccc(C(=O)NCC(c2cccs2)N(C)C)c1 (stereo not drawn)	rRNA inh HTS -23.6 (no result: DENV2 CPE, Cneo AK release) | AID977628 inconclusive
O=C(Nc1ccccc1)N1CCCCN2[C@@H](CO)[C@H](c3ccc(Br)cc3)[C@@H]2C1	DENV2 CPE inconclusive, rRNA inh HTS -22.8 (no result: PfHsp90 yeast 2) | AID977628 inconclusive
CCCCn1nnc(NC(=O)c2ccc(-c3ccccc3[N+](=O)[O-])o2)n1	none
CCCCNC(=O)c1onc(CSc2cc(C)cc(C)c2)c1C(=O)O	rRNA inh HTS -29.2 (no result: MLL AF4-AF9 inh) | AID977621 inactive
CC(=O)Nc1ccc(OCc2nnc(-c3ccccc3)o2)cc1	rRNA inh HTS -22.8 | AID977621 inconclusive | AID977628 inactive
Cc1ccccc1-c1ccc([C@@H]2[C@@H](CO)N3CCCCN(C(=O)Nc4ccc(F)cc4)C[C@@H]23)cc1	rRNA inh HTS -37.8 (no result: PfHsp90 yeast 2) | AID977628 inconclusive
CCOc1ccccc1NC(=O)c1ccc2[nH]c(C)c(C)c2c1	none
COc1ccccc1CN1Cc2ccccc2Oc2ccccc2S1(=O)=O	rRNA inh HTS -26.8 (no result: PfHsp90 yeast 2, Cneo AK release) | AID977621 inconclusive
CCCn1c(NCc2ccc3c(c2)OCO3)nc2ccccc21	rRNA inh HTS -22.1 | AID977628 inconclusive
COc1ccc(NC(=O)CSc2n[nH]c(-c3ccncc3)n2)c([N+](=O)[O-])c1	rRNA inh HTS -17.9 | AID977621 inconclusive | AID977628 inactive
OC[C@H]1[C@@H](c2ccc(-c3cccnc3)cc2)[C@H]2CN(CC3CCOCC3)CCCCN21	none (no result: rRNA inh HTS, PfHsp90 yeast 2)
CC(C)C#Cc1ccc([C@H]2[C@@H](CO)N3C(=O)CN(C(=O)C4CCCCC4)C[C@@H]23)cc1	DENV2 CPE inconclusive (no result: PfHsp90 yeast 2, Cneo AK release)
c1cncc(-c2nc3cc4ccccc4cc3[nH]2)c1	rRNA inh HTS -26.3 | AID977621 inactive
C[C@H](NC(=O)C[C@H]1C[C@H]2c3cc(NS(C)(=O)=O)ccc3O[C@H]2[C@@H](CO)O1)c1ccccc1	none (no result: PfHsp90 yeast 2)
COc1ccc(Cc2c(-c3ccccc3)nc3c(C)cc(Br)cn23)c(C)c1	none (no result: PfHsp90 yeast 2)
COc1ccc(-c2noc(CCc3ccccc3)n2)cc1	rRNA inh HTS -19.9 | AID977621 inactive | AID977628 inactive
O=C(N/N=C\c1ccc(F)cc1)c1ccc(F)cc1	none (no result: DENV2 CPE)
N#Cc1cccc(C#N)c1Oc1ccc(S(=O)(=O)Nc2ccccc2)cc1	none (no result: rRNA inh HTS)
CCOC(=O)c1cnc2ccccc2c1NCc1ccco1	rRNA inh HTS -29.5 | AID977628 inactive
